Converted amounts (≈) assume the structure as drawn. Where two headings read alike, the source gives them in different places. Non-standard residues stand in square brackets, D forms with d. Residues, ends and D or L forms follow the SMILES beside them. *: point of attachment. Decanoyl = CCCCCCCCCC(=O)*; Octanoyl = CCCCCCCC(=O)*
How the values were obtained:
[1] = system: Klebsiella pneumonia ATCC 13883; conditions: LL-37; ref [36]; cited from earlier work
E. coli ATCC25922 [2] = conditions: LL-37; ref [36]; cited from earlier work
human red blood cells [3] = conditions: LL-37; ref [36]; cited from earlier work
P. aeruginosa PAO1 [4] = conditions: LL-37; ref [36]; cited from earlier work
S. aureus USA300 LAC [5] = conditions: for Minimal inhibitory concentration (MIC): USA300, pH 7.4
[6] = system: Klebsiella pneumonia ATCC 13883; assay type: cell-based, Klebsiella pneumoniae
P. aeruginosa PAO1 [7] = assay type: cell-based, Pseudomonas aeruginosa
E. coli ATCC25922 [8] = system: E. coli ATCC25922
HaCaT cells = assay type: cell-based, human
human red blood cells [9] = assay type: cell-based; conditions: red cells of human, 1 h
S. aureus V8 protease = S. aureus V8 protease (Staphylococcus aureus, UniProt P0C1U8); assay type: in vitro ADME; conditions: 10 mM PBS pH 7.4, 37 °C, 3 h and 1 day, SDS-PAGE, Coomassie
Chain of S. aureus V8 protease (P0C1U8 69-336): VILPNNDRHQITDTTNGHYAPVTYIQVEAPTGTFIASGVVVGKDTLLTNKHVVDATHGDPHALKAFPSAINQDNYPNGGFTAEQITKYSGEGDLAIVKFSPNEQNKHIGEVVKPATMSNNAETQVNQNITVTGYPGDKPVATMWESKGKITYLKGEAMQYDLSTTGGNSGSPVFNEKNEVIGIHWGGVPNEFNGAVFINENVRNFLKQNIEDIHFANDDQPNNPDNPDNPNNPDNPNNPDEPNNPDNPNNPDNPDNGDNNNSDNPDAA

S. aureus USA300 LAC [10] = experiment: Resistance development, multiple passage experiment; assay type: cell-based, Staphylococcus aureus; conditions: 14 days/passages at sub-MIC; average of three independent experiments
[11] = system: MCP-1, IL-17A, IL-10, TNF-α; experiment: Cytokine levels in tissues surrounding catheters; assay type: in vivo, mouse; conditions: tissue surrounding catheter, day 3 after peptide treatment
Method in brief: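 Catheter biofilm mouse model under ketamine/xylazine (100/10 mg/kg) anesthesia. Peptide 15 mg/kg injected at five sites in and around the catheter 2 h post infection. Untreated infected and uninfected-catheter groups included. Day 3: CO₂ euthanasia, peri-catheter tissue harvested and homogenized, stored at −80 °C. Cytokines quantified by individual mouse cytokine ELISA kits in duplicate with standards.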

S. aureus USA300 LAC [12] = experiment: Bacterial membrane permeation; assay type: cell-based, Staphylococcus aureus; conditions: 12.5 μM, 37 °C, fluorescence read every 5 min
Method in brief: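 Exponential-phase S. aureus USA300 at final OD600 ~0.1 in TSB or PBS, with propidium iodide (20 μM as added) and serially diluted peptide (12.5 μM in figure). Daptomycin and rifamycin serve as controls. Incubated at 37 °C with 100 rpm shaking in a plate reader. Fluorescence (ex 584/em 620 nm) read every 5 min for 24 cycles; average values plotted.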

C57BL/6 mice = experiment: In vivo toxicity; parameters: species or system mouse
S. aureus USA300 LAC [13] = experiment: Systemic efficacy in neutropenic murine infection model; assay type: in vivo, mouse; conditions: neutropenic mice, single dose 5 mg/kg i.p., n = 8, vs untreated
Method in brief: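 Female C57BL/6 mice, 6 weeks old, made neutropenic with cyclophosphamide (day 1 150 mg/kg, day 4 100 mg/kg). Day 5: i.p. infection with ~2×10⁶ CFU S. aureus USA300. Single i.p. peptide dose 2 h later. Spleen, liver, lung and kidney weighed, homogenized in PBS, diluted, plated on blood agar (37 °C, overnight). CFU per tissue; Mann-Whitney test.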

fungal proteinase K = fungal proteinase K (Parengyodontium album, UniProt P06873); experiment: Protease stability by SDS-PAGE, proteinase K; assay type: in vitro ADME; conditions: 10 mM PBS pH 7.4, 37 °C, 1 day, Coomassie
Chain of fungal proteinase K (P06873 106-384): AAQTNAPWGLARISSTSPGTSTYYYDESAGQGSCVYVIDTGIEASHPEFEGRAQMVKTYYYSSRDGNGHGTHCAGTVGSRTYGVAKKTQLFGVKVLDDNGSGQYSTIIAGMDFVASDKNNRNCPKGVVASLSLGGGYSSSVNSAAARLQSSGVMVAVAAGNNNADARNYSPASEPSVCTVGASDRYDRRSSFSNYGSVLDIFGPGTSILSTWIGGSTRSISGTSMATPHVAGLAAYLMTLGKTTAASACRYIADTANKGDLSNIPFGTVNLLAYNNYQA

Compound | MIC KP [6] | MIC PA (P. aeruginosa PAO1 [7]) | MIC EC (E. coli ATCC25922 [8]) | relative toxicity to HaCaT cells (HaCaT cells) | Minimal inhibitory concentration (MIC) (S. aureus USA300 LAC [5]) | HC50 (human red blood cells [9]) | stability to S. aureus V8 protease (S. aureus V8 protease) | MIC increase during serial passages (S. aureus USA300 LAC [10]) | membrane permeation (propidium iodide fluorescence) (S. aureus USA300 LAC [12]) | also measured
CC[C@H](C)[C@H](NC(=O)[C@H](CCCCN)NC(=O)[C@H](CCC(=O)O)NC(=O)[C@H](CCCCN)NC(=O)[C@H](CO)NC(=O)[C@H](CCCCN)NC(=O)[C@H](CCCNC(=N)N)NC(=O)[C@H](Cc1ccccc1)NC(=O)[C@H](Cc1ccccc1)NC(=O)[C@H](CC(=O)O)NC(=O)CNC(=O)[C@H](CC(C)C)NC(=O)[C@@H](N)CC(C)C)C(=O)NCC(=O)N[C@@H](CCCCN)C(=O)N[C@@H](CCC(=O)O)C(=O)N[C@@H](Cc1ccccc1)C(=O)N[C@@H](CCCCN)C(=O)N[C@@H](CCCNC(=N)N)C(=O)N[C@H](C(=O)N[C@H](C(=O)N[C@@H](CCC(N)=O)C(=O)N[C@@H](CCCNC(=N)N)C(=O)N[C@H](C(=O)N[C@@H](CCCCN)C(=O)N[C@@H](CC(=O)O)C(=O)N[C@@H](Cc1ccccc1)C(=O)N[C@@H](CC(C)C)C(=O)N[C@@H](CCCNC(=N)N)C(=O)N[C@@H](CC(N)=O)C(=O)N[C@@H](CC(C)C)C(=O)N[C@H](C(=O)N1CCC[C@H]1C(=O)N[C@@H](CCCNC(=N)N)C(=O)N[C@H](C(=O)N[C@@H](CCC(=O)O)C(=O)N[C@@H](CO)C(=O)O)[C@@H](C)O)C(C)C)[C@@H](C)CC)C(C)C)[C@@H](C)CC [LL-37] |  |  |  |  |  |  |  |  |  | MIC KP [1]: 6.2 µM (≈ 27.9 µg/mL); MIC EC (E. coli ATCC25922 [2]): 3.1 to 6.2 µM; HC50 (human red blood cells [3]): 170 µM; MIC PA (P. aeruginosa PAO1 [4]): >50 µM; Minimal inhibitory concentration against S. aureus (S. aureus USA300 LAC [5]; 10% TSB): 50 µM (≈ 225 µg/mL); Minimal inhibitory concentration against S. aureus (S. aureus USA300 LAC [5]; 50% TSB): >50 µM; Minimal inhibitory concentration against S. aureus (S. aureus USA300 LAC [5]; 100% MHB): >50 µM; Minimal inhibitory concentration against S. aureus (S. aureus USA300 LAC [5]; 100% TSB): >50 µM
CCCCCCCC(=O)N[C@@H](CCCCN)C(=O)N[C@@H](CCCNC(=N)N)C(=O)N[C@H](C(=O)N[C@@H](Cc1c[nH]c2ccccc12)C(=O)N[C@@H](CCC(N)=O)C(=O)N[C@@H](CCCNC(=N)N)C(=O)N[C@H](C(=O)N[C@@H](CCCCN)C(=O)N[C@@H](CC(=O)O)C(=O)N[C@@H](Cc1ccccc1)C(N)=O)[C@@H](C)CC)[C@@H](C)CC [Peptide C8-KR10] (Octanoyl-KRIWQRIKDF-NH2) | 25 µM (≈ 37.9 µg/mL) | 6.2 µM (≈ 9.39 µg/mL) | 6.2 µM (≈ 9.39 µg/mL) | slightly less toxic than C8-KR10d | 6.2 µM (≈ 9.39 µg/mL) |  |  |  |  | 
CCCCCCCCCC(=O)N[C@@H](CCCCN)C(=O)N[C@@H](CCCNC(=N)N)C(=O)N[C@H](C(=O)N[C@@H](Cc1c[nH]c2ccccc12)C(=O)N[C@@H](CCC(N)=O)C(=O)N[C@@H](CCCNC(=N)N)C(=O)N[C@H](C(=O)N[C@@H](CCCCN)C(N)=O)[C@@H](C)CC)[C@@H](C)CC [Peptide C10-KR8] (Decanoyl-KRIWQRIK-NH2) | 50 µM (≈ 64 µg/mL) |  | 12.5 µM (≈ 16 µg/mL) |  | 3.1 µM (≈ 3.97 µg/mL) | 300 µM | except for S. aureus V8 protease |  |  | MIC SA (S. aureus USA300 LAC [5]; USA300): 1.5 to 3.1 µM
CCCCCCCCCC(=O)N[C@H](CCCCN)C(=O)N[C@H](CCCNC(=N)N)C(=O)N[C@@H](C(=O)N[C@H](Cc1c[nH]c2ccccc12)C(=O)N[C@H](CCC(N)=O)C(=O)N[C@H](CCCNC(=N)N)C(=O)N[C@@H](C(=O)N[C@H](CCCCN)C(N)=O)[C@H](C)CC)[C@H](C)CC [Peptide C10-KR8d] (Decanoyl-[dK][dR][dI][dW][dQ][dR][dI][dK]-NH2) | 25 µM (≈ 32 µg/mL) | 6.2 µM (≈ 7.94 µg/mL) |  | slightly more toxic than C10-KR8 | 3.1 µM (≈ 3.97 µg/mL) | 300 µM | resistant | no changes | able to permeate the membranes | IL-10 level [11]: decrease; IL-17A level [11]: up-regulation; MCP-1/CCL2 level [11]: up-regulation; TNFα level [11]: decrease; survival (C57BL/6 mice; 10 mg/kg i.p., female C57BL/6 mice n=3, 5 days observation): all mice survived; survival (C57BL/6 mice; 20 mg/kg i.p., female C57BL/6 mice n=3, 5 days observation): all mice survived; survival (C57BL/6 mice; 40 mg/kg i.p., female C57BL/6 mice n=3, died in a day): all mice died; maximal tolerated dose (MTD) (C57BL/6 mice; i.p., C57BL/6 mice, 20 mg/kg or more but less than 40 mg/kg): ≥ 20 mg/kg; CFU decrease in kidney (S. aureus USA300 LAC [13]): not in spleen and kidney; CFU decrease in spleen (S. aureus USA300 LAC [13]): not in spleen and kidney; stability to fungal proteinase K (fungal proteinase K): resistant
CCOc1ccc2ccccc2c1C(=O)N[C@@H]1C(=O)N2[C@@H]1SC(C)(C)[C@@H]2C(=O)O [nafcillin, reference compound] |  |  |  |  |  |  |  | over 30 fold |  | 
CO[C@H]1/C=C/O[C@@]2(C)Oc3c(C)c(O)c4c(O)c(cc(O)c4c3C2=O)NC(=O)/C(C)=C\C=C\[C@H](C)[C@H](O)[C@@H](C)[C@@H](O)[C@@H](C)[C@H](OC(C)=O)[C@@H]1C [rifamycin, reference compound] |  |  |  |  |  |  |  |  | unable to achieve the same effect | 

From PMC9082781 (ACS infectious diseases, 2021)
